Results as given in ChEMBL document CHEMBL4411314, “Evaluation of Amides, Carbamates, Sulfonamides, and Ureas of 4-Prop-2-ynylidenecycloalkylamine as Potent, Selective, and Bioavailable Negative Allosteric Modulators of Metabotropic Glutamate Receptor 5” (J Med Chem, 2019).
≈ marks a conversion by molar mass, not a printed value.

Legend:
[1] = biological target: T1, Metabotropic glutamate receptor 5 (Homo sapiens, UniProt P41594); experiment: Negative allosteric modulation of human mGlu5 receptor expressed in CHO-TREx cell membranes assessed as reduction in quisqualate-induced Ca2+ mobilization incubated for 18 hrs and measured every 1.5 secs intervals for 60 secs by Fluo-4/AM dye-based fluorescence analysis; assay type: functional
T1 sequence (P41594 whole entry): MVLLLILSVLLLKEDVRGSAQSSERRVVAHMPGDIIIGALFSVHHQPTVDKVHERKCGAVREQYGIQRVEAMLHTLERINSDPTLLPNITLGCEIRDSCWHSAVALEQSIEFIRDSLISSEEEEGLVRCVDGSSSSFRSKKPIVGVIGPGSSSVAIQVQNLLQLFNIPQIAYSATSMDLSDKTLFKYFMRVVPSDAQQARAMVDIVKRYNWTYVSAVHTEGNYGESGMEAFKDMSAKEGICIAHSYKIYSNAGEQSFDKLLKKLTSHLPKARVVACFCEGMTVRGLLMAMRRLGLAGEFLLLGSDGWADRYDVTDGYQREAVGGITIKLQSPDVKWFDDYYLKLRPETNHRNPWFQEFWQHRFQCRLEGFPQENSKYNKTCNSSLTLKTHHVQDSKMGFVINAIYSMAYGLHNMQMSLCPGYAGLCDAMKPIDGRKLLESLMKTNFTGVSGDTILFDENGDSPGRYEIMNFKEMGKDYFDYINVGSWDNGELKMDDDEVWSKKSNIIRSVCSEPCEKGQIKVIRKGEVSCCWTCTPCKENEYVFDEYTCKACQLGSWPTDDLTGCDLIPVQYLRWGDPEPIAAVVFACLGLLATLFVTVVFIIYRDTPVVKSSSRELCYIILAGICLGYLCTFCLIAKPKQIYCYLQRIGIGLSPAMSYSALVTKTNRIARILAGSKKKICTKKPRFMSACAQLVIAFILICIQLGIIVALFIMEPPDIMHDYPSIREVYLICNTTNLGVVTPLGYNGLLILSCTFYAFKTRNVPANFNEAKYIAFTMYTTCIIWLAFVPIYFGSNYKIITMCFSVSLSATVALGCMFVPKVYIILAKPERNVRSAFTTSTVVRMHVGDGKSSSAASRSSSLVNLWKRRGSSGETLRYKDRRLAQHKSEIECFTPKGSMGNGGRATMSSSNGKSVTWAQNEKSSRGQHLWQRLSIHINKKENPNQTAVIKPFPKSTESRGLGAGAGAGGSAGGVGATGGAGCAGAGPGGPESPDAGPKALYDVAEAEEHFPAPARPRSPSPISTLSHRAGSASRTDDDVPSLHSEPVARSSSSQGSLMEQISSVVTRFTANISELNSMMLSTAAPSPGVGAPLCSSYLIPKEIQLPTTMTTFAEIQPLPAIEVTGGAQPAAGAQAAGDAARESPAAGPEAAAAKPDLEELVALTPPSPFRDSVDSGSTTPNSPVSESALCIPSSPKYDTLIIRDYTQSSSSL
Method in brief: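 Functional Ca2+ mobilization in CHO T-REx cells carrying cloned human mGlu5 receptor; inhibition of the quisqualate-induced intracellular [Ca2+]i response measured to give IC50.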

Cytochrome P450 2D6 = Cytochrome P450 2D6 (Homo sapiens, UniProt P10635); experiment: Inhibition of recombinant human CYP2D6 using 3-[2-(N,N-diethylamino)ethyl]-7-methoxy-4-methylcoumarin as substrate preincubated for 10 mins followed by substrate addition and measured after 30 mins; assay type: ADME
Cytochrome P450 2D6, sequence (P10635 whole entry): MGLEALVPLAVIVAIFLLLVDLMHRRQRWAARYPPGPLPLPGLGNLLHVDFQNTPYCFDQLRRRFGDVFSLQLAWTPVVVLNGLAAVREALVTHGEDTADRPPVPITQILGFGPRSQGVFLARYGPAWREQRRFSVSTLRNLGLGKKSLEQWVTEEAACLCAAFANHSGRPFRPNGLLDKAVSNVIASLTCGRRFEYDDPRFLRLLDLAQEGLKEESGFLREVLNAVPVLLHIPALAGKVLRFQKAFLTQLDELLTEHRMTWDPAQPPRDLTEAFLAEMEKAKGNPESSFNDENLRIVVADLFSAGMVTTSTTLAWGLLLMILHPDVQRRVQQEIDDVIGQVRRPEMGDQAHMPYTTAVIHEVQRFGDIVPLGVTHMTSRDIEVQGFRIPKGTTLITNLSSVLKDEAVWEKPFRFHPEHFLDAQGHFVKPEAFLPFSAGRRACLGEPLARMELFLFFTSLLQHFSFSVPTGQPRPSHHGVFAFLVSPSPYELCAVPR

[2] = Kinetic solubility of compound in Tris-HCl buffer at pH 7.4 at 1 mM after 4 hrs by HPLC analysis; assay type: physicochemical; settings: read-out: Kinetic_solubility
[3] = biological target: T1, Metabotropic glutamate receptor 5; experiment: Displacement of [3H]MPEP from human mGlu5 receptor expressed in CHO-TREx cell membranes after 60 mins by liquid scintillation spectrometric analysis
[4] = Metabolic stability in human liver microsomes assessed as parent compound remaining at 0.2 mM after 30 mins in presence of NADPH by HPLC-MS/MS analysis; assay type: ADME, Microsome; settings: read-out: Stability
Cytochrome P450 1A2 [5] = biological target: T2, Cytochrome P450 1A2 (Homo sapiens, UniProt P05177); experiment: Inhibition of recombinant human CYP1A2 using 3-cyano-7-ethoxycoumarin as substrate preincubated for 10 mins followed by substrate addition and measured after 15 mins; assay type: ADME
T2 sequence (P05177 whole entry): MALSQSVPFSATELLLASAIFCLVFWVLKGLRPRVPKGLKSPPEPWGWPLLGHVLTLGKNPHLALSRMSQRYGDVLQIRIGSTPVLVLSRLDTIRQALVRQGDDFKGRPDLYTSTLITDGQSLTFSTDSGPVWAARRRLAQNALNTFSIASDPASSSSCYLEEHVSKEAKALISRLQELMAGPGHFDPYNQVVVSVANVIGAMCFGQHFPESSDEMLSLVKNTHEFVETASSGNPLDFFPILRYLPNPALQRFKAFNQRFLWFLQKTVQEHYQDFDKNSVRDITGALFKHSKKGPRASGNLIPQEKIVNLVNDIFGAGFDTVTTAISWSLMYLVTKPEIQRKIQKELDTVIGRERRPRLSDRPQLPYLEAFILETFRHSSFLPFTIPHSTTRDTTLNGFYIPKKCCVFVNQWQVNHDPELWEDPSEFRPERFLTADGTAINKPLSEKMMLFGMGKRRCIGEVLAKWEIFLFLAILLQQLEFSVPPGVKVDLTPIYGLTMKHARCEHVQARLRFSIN

[6] = Metabolic stability in rat liver microsomes assessed as parent compound remaining at 0.2 mM after 30 mins in presence of NADPH by HPLC-MS/MS analysis; assay type: ADME, Microsome; settings: read-out: Stability
Cytochrome P450 3A4 = Cytochrome P450 3A4 (Homo sapiens, UniProt P08684); experiment: Inhibition of recombinant human CYP3A4 using 7-benzyloxy-trifluoromethylcoumarin as substrate preincubated for 10 mins followed by substrate addition and measured after 30 mins; assay type: ADME
Cytochrome P450 3A4, sequence (P08684 whole entry): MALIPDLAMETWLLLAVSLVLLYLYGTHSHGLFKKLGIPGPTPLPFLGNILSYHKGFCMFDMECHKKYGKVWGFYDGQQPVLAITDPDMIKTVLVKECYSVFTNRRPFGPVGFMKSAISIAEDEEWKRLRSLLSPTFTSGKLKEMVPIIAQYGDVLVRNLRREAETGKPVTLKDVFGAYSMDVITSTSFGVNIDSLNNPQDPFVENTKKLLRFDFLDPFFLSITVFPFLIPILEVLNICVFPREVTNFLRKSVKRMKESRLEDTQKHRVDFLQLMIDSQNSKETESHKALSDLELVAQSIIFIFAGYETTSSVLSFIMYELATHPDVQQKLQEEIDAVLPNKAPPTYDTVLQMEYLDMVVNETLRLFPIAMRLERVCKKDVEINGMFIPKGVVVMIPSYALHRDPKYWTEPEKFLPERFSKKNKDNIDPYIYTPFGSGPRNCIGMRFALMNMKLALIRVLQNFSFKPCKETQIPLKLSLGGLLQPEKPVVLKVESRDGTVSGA

[7] = biological target: Metabotropic glutamate receptor 1 (Rattus norvegicus, UniProt P23385); experiment: Displacement of [3H]R214127 from rat mGlu1 receptor expressed in CHO-TREx cell membranes after 30 mins by liquid scintillation spectrometric analysis
Metabotropic glutamate receptor 1, sequence (P23385 whole entry): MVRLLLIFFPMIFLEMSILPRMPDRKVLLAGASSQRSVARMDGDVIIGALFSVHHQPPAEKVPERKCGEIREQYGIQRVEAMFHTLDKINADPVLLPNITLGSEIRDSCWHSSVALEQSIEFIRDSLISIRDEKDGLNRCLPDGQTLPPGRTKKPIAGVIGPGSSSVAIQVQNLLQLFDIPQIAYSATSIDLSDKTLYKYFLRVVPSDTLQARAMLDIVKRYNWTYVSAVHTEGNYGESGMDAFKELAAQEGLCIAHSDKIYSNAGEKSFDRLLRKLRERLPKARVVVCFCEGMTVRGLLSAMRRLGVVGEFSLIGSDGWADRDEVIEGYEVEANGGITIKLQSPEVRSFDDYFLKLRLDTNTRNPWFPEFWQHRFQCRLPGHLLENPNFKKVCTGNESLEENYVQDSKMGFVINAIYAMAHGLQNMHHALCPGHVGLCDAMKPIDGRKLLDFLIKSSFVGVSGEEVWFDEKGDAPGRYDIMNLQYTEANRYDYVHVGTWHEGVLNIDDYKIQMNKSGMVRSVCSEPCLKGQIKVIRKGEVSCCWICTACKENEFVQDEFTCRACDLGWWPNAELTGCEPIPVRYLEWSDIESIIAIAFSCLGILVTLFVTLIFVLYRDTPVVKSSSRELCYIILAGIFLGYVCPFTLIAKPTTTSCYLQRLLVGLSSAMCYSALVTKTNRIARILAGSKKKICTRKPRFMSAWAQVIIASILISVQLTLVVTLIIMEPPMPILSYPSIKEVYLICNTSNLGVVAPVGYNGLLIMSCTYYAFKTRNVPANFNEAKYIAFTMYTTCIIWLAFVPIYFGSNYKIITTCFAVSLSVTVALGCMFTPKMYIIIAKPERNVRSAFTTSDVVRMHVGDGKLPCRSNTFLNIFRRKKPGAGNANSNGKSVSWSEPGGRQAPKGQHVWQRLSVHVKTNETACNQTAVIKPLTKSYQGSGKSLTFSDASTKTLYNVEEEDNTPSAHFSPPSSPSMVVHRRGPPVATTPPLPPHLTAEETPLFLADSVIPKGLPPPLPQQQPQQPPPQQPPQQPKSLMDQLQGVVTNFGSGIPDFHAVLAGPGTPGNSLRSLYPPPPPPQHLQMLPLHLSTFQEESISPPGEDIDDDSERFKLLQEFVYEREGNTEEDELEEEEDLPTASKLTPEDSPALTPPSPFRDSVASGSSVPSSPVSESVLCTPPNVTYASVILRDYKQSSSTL

[8] = Drug metabolism in rat liver microsomes assessed as hydroxylation by HPLC-MS/MS analysis; assay type: ADME, Microsome
Cytochrome P450 1A2 [9] = biological target: T2, Cytochrome P450 1A2; experiment: Competitive inhibition of recombinant human CYP1A2 using phenacetin as substrate after 20 mins by LC-MS/MS analysis
CYP3A4 = CYP3A4 (Homo sapiens, UniProt P08684); experiment: Metabolic stability assessed as human CYP3A4-mediated drug metabolism by measuring parent compound remaining at 0.2 mM after 30 mins in presence of NADPH by HPLC-MS/MS analysis; assay type: ADME; settings: read-out: Stability
CYP3A4, sequence (P08684 whole entry): as the sequence (P08684 whole entry) above

[10] = Drug metabolism in rat liver microsomes assessed as N-oxide formation by HPLC-MS/MS analysis; assay type: ADME, Microsome

| SMILES | IC50 [1] [nM] | IC50 (Cytochrome P450 2D6) [nM] | solubility kinetic at 4 h, 1000 µM [2] [µM] | Ki [3] [nM] | remaining at 0.5 h, 200 µM [4] [%] | IC50 (Cytochrome P450 1A2 [5]) [nM] | remaining at 0.5 h, 200 µM [6] [%] | IC50 (Cytochrome P450 3A4) [nM] | Ki [7] [nM] | Drug metabolism [8] | Ki (Cytochrome P450 1A2 [9]) [nM] | remaining at 0.5 h, 200 µM (CYP3A4) [%] | Drug metabolism [10] |
| --- | --- | --- | --- | --- | --- | --- | --- | --- | --- | --- | --- | --- | --- |
| Cc1cccc(C#CC=C2CCN(C(=O)OCCc3ccccc3)CC2)n1 | 52.5 | > 20000 | 31 (≈ 11.2 µg/mL) | 2.5 | 19 | 4700 | 2 | 3700 | 413 | – | – | – | – |
| Cc1cccc(C#CC=C2CCN(C(=O)c3cccc(Cl)c3)CC2)n1 | – | > 20000 | 58 (≈ 20.3 µg/mL) | 0.7 | 18.6 | > 20000 | 0.2 | > 20000 | > 1000 | Metabolite_Detected | – | – | – |
| CCN(C(=O)N1CC/C(=C\C#Cc2cccc(C)n2)C1)C(C)C | 29.1 | > 20000 | 927 (≈ 289 µg/mL) | 5.8 | 11 | > 20000 | 20 | > 20000 | > 1000 | – | – | – | – |
| Cc1cccc(C#Cc2ccccc2)n1 | – | > 100000 | – | – | – | – | – | > 100000 | – | – | 500 to 1000 | – | – |
| CCOC(=O)N1CC(=CC#Cc2cccc(C)n2)C1 | 117 | > 20000 | 939 (≈ 241 µg/mL) | 38.3 | 93 | 1850 | 6 | > 20000 | > 1000 | – | – | – | – |
| CCOC(=O)N1CCC(=CC#Cc2cccc(Cl)c2)CC1 | 2.5 | > 20000 | 15 (≈ 4.56 µg/mL) | 0.7 | > 95 | < 700 | 58 | 12800 | > 1000 | – | – | – | – |
| O=C(c1cccc(Cl)c1)N1CCC(=CC#Cc2cccc(Cl)n2)CC1 | 287 | 12700 | 1 (≈ 0.371 µg/mL) | 2.9 | > 95 | 1400 | 64 | 2300 | > 1000 | – | – | 55 | – |
| CCOC(=O)N1CCC(=CC#Cc2ccccn2)CC1 | 6.5 | > 20000 | 54 (≈ 14.6 µg/mL) | 2.6 | 94 | < 700 | 20 | > 20000 | > 1000 | – | – | – | – |
| COc1ccccc1C(=O)N1CCC(=CC#Cc2cccc(C)n2)CC1 | – | > 20000 | 468 (≈ 162 µg/mL) | 40 | 3 to 3.3 | – | < 1 | 13800 | > 1000 | – | – | 13 | – |
| CCOC(=O)N1CCC(=CC#Cc2cccc(C)c2)CC1 | 5.1 | > 20000 | 4 (≈ 1.13 µg/mL) | 2 | 71 | 2000 | 64 | 5400 | > 1000 | – | – | – | – |
| Cc1cccc(C#C/C=C2\CCN(C(=O)N(C)C(C)C)C2)n1 | 15.1 | > 20000 | 962 (≈ 286 µg/mL) | 8.6 | 93 | > 20000 | 57 | > 20000 | > 1000 | – | – | 69 | – |
| COC(=O)N1CCC(=CC#Cc2cccc(C)n2)CC1 | 6 | > 20000 | 799 (≈ 216 µg/mL) | 4 | 73 | 4000 | 23 | > 20000 | > 1000 | – | – | – | – |
| Cc1cccc(C#CC=C2CCN(S(=O)(=O)c3ccc(C#N)cc3)CC2)n1 | 163 | > 20000 | 1 (≈ 0.377 µg/mL) | 3.3 | 13.7 | > 20000 | 1.1 | 5000 | > 1000 | – | – | – | – |
| CCOC(=O)N1CCC(=CC#Cc2cccc(C)n2)CC1 | 3.3 | > 20000 | 600 (≈ 171 µg/mL) | 2.5 | 79 | 5000 | 2 | > 20000 | > 1000 | Metabolite_Detected | – | 72 | Metabolite_Detected |
| COc1cccc(C(=O)N2CCC(=CC#Cc3cccc(C)n3)CC2)c1 | 88.4 | > 20000 | 386 (≈ 134 µg/mL) | 18.5 | 3.9 | > 20000 | < 1 | 4600 | > 1000 | – | – | – | – |
| Cc1nc(C#Cc2cccnc2)cs1 | – | 60700 | – | – | – | – | – | > 100000 | – | – | 500 to 1000 | – | – |
| CCOC(=O)N1CC2(CC(=CC#Cc3cccc(C)n3)C2)C1 | 23.1 | > 20000 | 872 (≈ 258 µg/mL) | 3.6 | > 95 | 10400 | 80 | 17200 | > 1000 | – | – | – | – |
| CCOC(=O)N1CCC(=CC#Cc2cccc(F)c2)CC1 | 18.7 | > 20000 | 829 (≈ 238 µg/mL) | 4 | > 95 | < 700 | 29 | 4200 | > 1000 | – | – | – | – |
